Test results published in PMC4535690 (Angewandte Chemie (International ed. in English), 2015).
Where a SMILES comes first, the peptide text is derived from it. The star is where a group is joined. Acetyl(thymin-1-yl) = Cc1cn(CC(=O)*)c(=O)[nH]c1=O; Adenin9ylacetyl = Nc1ncnc2c1ncn2CC(=O)*

Columns and labels:
[1] = system: PC12 cells; assay: Biocompatibility; type: cell-based; details: 7 days incubation (Figures S10, S11 and S12)
Summary of the method: (§1)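 Nucleopeptides were tested singly and as two-component heterodimer mixtures. HeLa cells (24 h doubling time) were incubated for 3 days, and PC12 cells (92 h doubling time) for 7 days. Viability was then assessed as a measure of biocompatibility.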

[2] = system: HeLa cells; assay: Biocompatibility; type: cell-based; details: 3 days incubation, single nucleopeptide (Figures S11 and S12)
Summary of the method: as §1

[3] = biological target: proteinase K (Parengyodontium album, UniProt P06873); assay: Proteolytic stability on incubation with proteinase K; type: in vitro ADME; details: single component, 0.2 mg/mL in HEPES buffer pH 7.4; proteinase K 3.2 U/mL; 24 h at 37 °C (Figure 3A; KTTPV Figure S9)
proteinase K, sequence (P06873 106-384, species assumed): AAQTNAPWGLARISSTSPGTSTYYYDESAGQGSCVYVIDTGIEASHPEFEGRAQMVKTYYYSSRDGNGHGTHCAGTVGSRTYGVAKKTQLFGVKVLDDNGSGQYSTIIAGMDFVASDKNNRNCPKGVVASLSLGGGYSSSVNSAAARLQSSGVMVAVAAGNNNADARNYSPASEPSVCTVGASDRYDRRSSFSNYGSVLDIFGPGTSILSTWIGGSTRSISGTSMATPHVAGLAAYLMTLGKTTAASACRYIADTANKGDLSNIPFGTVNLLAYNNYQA

Compound: Cc1cn(CC(=O)N[C@@H](CCCCN)C(=O)N[C@H](C(=O)N[C@H](C(=O)N2CCC[C@H]2C(=O)N[C@H](C(=O)O)C(C)C)[C@@H](C)O)[C@@H](C)O)c(=O)[nH]c1=O [compound 1] ({Acetyl(thymin-1-yl)}-KTTPV-OH; N-terminus and C-terminus assumed)
- Toxicity / inhibition of proliferation of PC12 cells [1]: no toxicity
- Toxicity to HeLa cells [2]: no toxicity

Compound: CC(C)[C@H](NC(=O)[C@@H]1CCCN1C(=O)[C@@H](NC(=O)[C@@H](NC(=O)[C@H](CCCCN)NC(=O)Cn1cnc2c(N)ncnc21)[C@@H](C)O)[C@@H](C)O)C(=O)O [compound 2] (Adenin9ylacetyl-KTTPV-OH; N-terminus and C-terminus assumed)
- Toxicity / inhibition of proliferation of PC12 cells [1]: no toxicity
- Toxicity to HeLa cells [2]: no toxicity

Compound: LGFNI [compound 3]
- Toxicity / inhibition of proliferation of PC12 cells [1]: no toxicity
- Compound remained after incubating with proteinase K [3]: hydrolyzes completely
- Toxicity to HeLa cells [2]: no toxicity
